Legend:
Neuraminidase [1] = molecular target: T1, Neuraminidase (Influenza A virus, UniProt B4URF0); experiment: Inhibition of Influenza A virus A/California/07/2009 (H1N1) neuraminidase using MUNANA as substrate preincubated for 30 mins measured after 2 hrs
Neuraminidase [2] = molecular target: T1, Neuraminidase; experiment: Inhibition of Influenza A virus A/Hong Kong/8/1968 (H3N2) neuraminidase using MUNANA as substrate preincubated for 30 mins measured after 2 hrs
Influenza A virus [3] = experiment: Antiviral activity against Influenza A virus A/California/07/2009 (H1N1) infected in MDCK cells assessed as reduction in virus plaque formation after 5 days; assay type: functional, organism-based; conditions: 120 h
Method in brief: (§1)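 MDCK cells were seeded at 1×10^6 per well and inoculated with virus at confluence. Serial ten-fold dilutions of inhibitor were added in an overlay of serum-free DMEM with 0.6% agarose and 1 µg/mL TPCK-treated trypsin. The overlay was removed after 5 days, and cells were fixed with 70% ethanol and stained with 0.2% crystal violet.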

Influenza A virus [4] = experiment: Antiviral activity against Influenza A virus A/Hong Kong/8/1968 (H3N2) infected in MDCK cells assessed as reduction in virus plaque formation after 5 days; assay type: functional, organism-based; conditions: 120 h; method in brief: as §1
Neuraminidase [5] = molecular target: T1, Neuraminidase; experiment: Inhibition of Influenza A virus H3N2 neuraminidase using MUNANA as substrate preincubated for 30 mins measured after 2 hrs
Neuraminidase [6] = molecular target: T1, Neuraminidase; experiment: Inhibition of Influenza A virus H5N1 neuraminidase using MUNANA as substrate preincubated for 30 mins measured after 2 hrs

T1 sequence (B4URF0 whole entry): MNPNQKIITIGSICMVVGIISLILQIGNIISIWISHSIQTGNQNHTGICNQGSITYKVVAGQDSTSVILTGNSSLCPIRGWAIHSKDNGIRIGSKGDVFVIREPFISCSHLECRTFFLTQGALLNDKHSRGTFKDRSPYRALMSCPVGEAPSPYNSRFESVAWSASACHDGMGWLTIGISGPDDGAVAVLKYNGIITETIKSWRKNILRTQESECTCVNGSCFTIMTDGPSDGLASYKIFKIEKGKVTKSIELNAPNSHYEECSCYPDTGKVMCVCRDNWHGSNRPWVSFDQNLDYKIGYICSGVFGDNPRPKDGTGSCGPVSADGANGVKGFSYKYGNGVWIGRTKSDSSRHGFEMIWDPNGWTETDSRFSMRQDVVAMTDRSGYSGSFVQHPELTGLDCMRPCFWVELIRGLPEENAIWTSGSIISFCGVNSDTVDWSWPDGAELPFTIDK

Compound | IC50 (Neuraminidase [1]) [µM] | IC50 (Neuraminidase [2]) [µM] | IC50 (Influenza A virus [3]) [µM] | IC50 (Influenza A virus [4]) [µM] | IC50 (Neuraminidase [5]) [µM] | IC50 (Neuraminidase [6]) [µM]
CC(=O)N[C@H]1[C@H]([C@H](O)[C@H](O)CO)OC(SCCCCCCS)(C(=O)O)C[C@@H]1N (stereo not given in full) | 56 | 64 | > 100 | 10 | 178 | 127
CC(=O)N[C@H]1[C@H]([C@H](O)[C@H](O)CO)OC(SCCCCCCSC2(C(=O)O)C[C@H](N)[C@@H](NC(C)=O)[C@H]([C@H](O)[C@H](O)CO)O2)(C(=O)O)C[C@@H]1N (stereo not given in full) | 9.9 | 11.6 | 100 | 1 | 32 | 20
CC(=O)N[C@H]1[C@H]([C@H](O)[C@H](O)CO)OC(SCCOCCOCCOCCOCCOCCSC2(C(=O)O)C[C@H](N)[C@@H](NC(C)=O)[C@H]([C@H](O)[C@H](O)CO)O2)(C(=O)O)C[C@@H]1N (stereo not given in full) | 45 | 33 | 100 | 1 | 216 | 85
CC(=O)N[C@H]1[C@H]([C@H](O)[C@H](O)CO)OC(SCCOCCOCCOCCSC2(C(=O)O)C[C@H](N)[C@@H](NC(C)=O)[C@H]([C@H](O)[C@H](O)CO)O2)(C(=O)O)C[C@@H]1N (stereo not given in full) | 9.8 | 11 | 100 | 1 | 39 | 28
CCOC(=O)C1=C[C@@H](OC(CC)CC)[C@H](NC(C)=O)[C@@H](N)C1 [OSELTAMIVIR] | – | – | 0.001 | 0.001 | – | –
CC(=O)N[C@H]1[C@H]([C@H](O)[C@H](O)CO)OC(SCCCCCCCCCCCCSC2(C(=O)O)C[C@H](N)[C@@H](NC(C)=O)[C@H]([C@H](O)[C@H](O)CO)O2)(C(=O)O)C[C@@H]1N (stereo not given in full) | 11 | 15 | 100 | 1 | 40 | 31
CC(=O)N[C@H]1[C@H]([C@H](O)[C@H](O)CO)OC(C(=O)O)=C[C@@H]1NC(=N)N [ZANAMIVIR] | – | – | 0.01 | 0.001 | – | –
CC(=O)N[C@H]1[C@H]([C@H](O)[C@H](O)CO)OC(SCCOCCOCCOCCOCCSC2(C(=O)O)C[C@H](N)[C@@H](NC(C)=O)[C@H]([C@H](O)[C@H](O)CO)O2)(C(=O)O)C[C@@H]1N (stereo not given in full) | 36 | 21 | 100 | 1 | 178 | 64
CC(=O)N[C@H]1[C@H]([C@H](O)[C@H](O)CO)OC(SCCOCCOCCOCCSC2(C(=O)O)C[C@H](NC(=N)N)[C@@H](NC(C)=O)[C@H]([C@H](O)[C@H](O)CO)O2)(C(=O)O)C[C@@H]1NC(=N)N (stereo not given in full) | 2.4 | 1.78 | 1 | 0.1 | 10 | 2.5
CC(=O)N[C@H]1[C@H]([C@H](O)[C@H](O)CO)OC(SCCCCCCSC2(C(=O)O)C[C@H](NC(=N)N)[C@@H](NC(C)=O)[C@H]([C@H](O)[C@H](O)CO)O2)(C(=O)O)C[C@@H]1NC(=N)N (stereo not given in full) | 0.26 | 0.25 | 1 | 0.01 | 4.2 | 0.2
CC(=O)N[C@H]1[C@H]([C@H](O)[C@H](O)CO)OC(SCCCCCCS)(C(=O)O)C[C@@H]1NC(=N)N (stereo not given in full) | 0.8 | 0.55 | 10 | 1 | 1 | 0.1
CC(=O)N[C@H]1[C@H]([C@H](O)[C@H](O)CO)OC(SCCCCCCCCCCCCSC2(C(=O)O)C[C@H](NC(=N)N)[C@@H](NC(C)=O)[C@H]([C@H](O)[C@H](O)CO)O2)(C(=O)O)C[C@@H]1NC(=N)N (stereo not given in full) | 0.8 | 0.5 | 1 | 0.1 | 12 | 0.73
CC(=O)N[C@H]1[C@H]([C@H](O)[C@H](O)CO)OC(SCCOCCOCCOCCOCCSC2(C(=O)O)C[C@H](NC(=N)N)[C@@H](NC(C)=O)[C@H]([C@H](O)[C@H](O)CO)O2)(C(=O)O)C[C@@H]1NC(=N)N (stereo not given in full) | 1.2 | 1 | 1 | 0.01 | 10 | 1.1
